Measurements gathered from unrelated publications.
MMP7: Matrilysin (MMP7, Homo sapiens, UniProt P09237)
PIP5K1C: Phosphatidylinositol 4-phosphate 5-kinase type-1 gamma (PIP5K1C, Homo sapiens, UniProt O60331)

With `CN(C)C(=O)COC(=O)Cc1ccc(OC(=O)c2ccc(NC(=N)N)cc2)cc1` the inhibition was 2% (MMP7; enzyme activity, inhibitor; 10 µM).
The inhibition of `C#Cc1n[nH]c2c(-c3cn(C(C)c4ccccn4)c(=O)[nH]c3=O)cc(F)cc12` (centres unmarked) is reported as 9.1% (Mitogen-activated protein kinase kinase kinase kinase 3 (MAP4K3, Homo sapiens, UniProt Q8IVH8); enzyme activity, inhibitor; 1 µM).
`CNC(=O)[C@H](Cc1ccccc1)NC(=O)[C@H](CC(C)C)[C@H](CSc1cccs1)C(=O)NO` has an inhibition of 31% (MMP7; enzyme activity, inhibitor; 1 nM).
`Nc1ncc(-c2nc(N3CCOCC3)nc(N3CCOCC3)n2)c(C(F)F)n1` gave a remaining binding of 100% (PIP5K1C; binding, competition with immobilised ligand; 10 µM).
The remaining binding of `COc1ncccc1-c1cnn2ccc(N3CCN(C(=O)OC(C)C)CC3)nc12` is reported as 67% (Serine/threonine-protein kinase/endoribonuclease IRE1 (ERN1, Homo sapiens, UniProt O75460); binding, competition with immobilised ligand; 1 µM).
`Cc1ccc(-c2cnnc(N3CCC(c4cccc(Cl)c4)C3)n2)o1` (centres unmarked) gave an inhibition of 45% (Inorganic pyrophosphatase (Mycobacterium tuberculosis, UniProt P9WI55); enzyme activity, inhibitor; 100 µM).
For `Cc1nn(C)cc1-c1nc2c(N3CCN(Cc4ccc(Cl)cc4)CC3)c(Cl)cnc2[nH]1`, the remaining binding was 84% (PIP5K1C; binding, competition with immobilised ligand; 1 µM).
With `CCN1CCN(Cc2ccc(NC(=O)c3ccc(C)c(Oc4ccnc5[nH]ccc45)c3)cc2C(F)(F)F)CC1` the inhibition was -13.4% (Serine/threonine-protein kinase 32C (STK32C, Homo sapiens, UniProt Q86UX6); target engagement in cells, inhibitor, chemoproteomics; Huh-7; 1 µM).
